Experimental data collected from several papers.
pEC50, pIC50: −log10 of the molar value.
Observed: cell growth or viability

`COc1ccc(C(=O)Nc2nc3cc(-c4ccc5ncn(Cc6ccccc6)c(=O)c5c4)ccc3s2)cc1` gave a pIC50 of under 4.70 (NCI-H1975; MTT; 72 h).
With `CCCCC(=O)Nc1ncc(-c2ccc3ncn(CCC)c(=O)c3c2)cn1` the pIC50 was 5.54 (NCI-H1975; CCK-8; 72 h).
`COc1cccc(NC(=O)Nc2nc3cc(-c4ccc5ncn(CC(=O)N6CCOCC6)c(=O)c5c4)ccc3s2)c1` has a pIC50 of under 4.70 (NCI-H1975; MTT; 72 h).
`CCCCC(=O)Nc1ccc(-c2ccc3ncn(CC#N)c(=O)c3c2)cn1` gave a pIC50 of under 5.00 (NCI-H1975; CCK-8; 72 h).
With `NCCC(=O)Nc1cccc(/N=c2\cc(-c3ccc4c(c3)OCO4)oc3ccccc23)c1` the inhibition was 2.94% (NCI-H1975; CCK-8; 1 µM).
`CCCCCCCCCCCCCCCCCCOc1ccc(CC(=O)OCC[N+](CC)(CC)CC)cc1` gave an inhibition of 13.3% (NCI-H322M; SRB; 10 µM).
The pEC50 of `C[C@H](Nc1ccc2c(c1)OCCn1cc(N3C(=O)OC[C@H]3C(F)F)nc1-2)C(N)=O` is reported as 7.13 (KPL4; ATP luminescence; 5 days).
`CCCCn1cnc2ccc(-c3ccc(NC(=O)Nc4ccccc4)nc3)cc2c1=O` gave a pIC50 of 5.61 (NCI-H1975; CCK-8; 72 h).
For `O=C(Nc1cccc(F)c1)Nc1nc2cc(-c3ccc4ncn(CCN5CCOCC5)c(=O)c4c3)ccc2s1`, the pIC50 was under 4.70 (NCI-H1975; MTT; 72 h).
`CC(C)(C)[C@H](N)C(=O)Nc1ccccc1/N=c1\cc(-c2ccc3c(c2)OCO3)oc2ccccc12` gave an inhibition of 3.21% (NCI-H1975; CCK-8; 1 µM).
The pIC50 of `CCCCC(=O)Nc1ccc(-c2ccc3ncn(CCF)c(=O)c3c2)cn1` is reported as 6.72 (NCI-H1975; CCK-8; 72 h).
For `CCCCCCCCCCCCCCCCCCOc1ccccc1CC(=O)OCC[N+](CC)(CC)CC`, the inhibition was 29.4% (NCI-H322M; SRB; 10 µM).
For `Cc1nc(Nc2ncc(C(=O)Nc3c(C)cccc3Cl)s2)cc(N2CC[C@H](O)C2)n1`, the inhibition was 96% (Pfeiffer; ATP luminescence; 10 µM; 72 h).
`CCCCCCCCCCCCCCCCCCOc1ccc(CC(=O)OCC[N+]2(C)CCOCC2)cc1` gave an inhibition of 3.14% (NCI-H322M; SRB; 10 µM).
With `Oc1cccc(-c2nc(N3CCOCC3)c3oc4ncccc4c3n2)c1` the inhibition was 38% (NCI-H1975; CCK-8; 1 µM).
The pIC50 of `O=C(Nc1ccc(F)cc1)Nc1nc2cc(-c3ccc4ncn(Cc5ccccc5)c(=O)c4c3)ccc2s1` is reported as 5.63 (NCI-H1975; MTT; 72 h).
The inhibition of `CCCCCCCCCCCCCCCCCCOc1cccc(CC(=O)OCC[N+]2(C)CCOCC2)c1` is reported as 1.47% (NCI-H322M; SRB; 10 µM).
The inhibition of `NCCC(=O)Nc1ccccc1/N=c1\cc(-c2ccc3nc(N)oc3c2)oc2ccc(O)cc12` is reported as 7.56% (NCI-H1975; CCK-8; 1 µM).
`CC(=O)O[C@H]1C(=O)[C@@]2(C)[C@H]([C@H](OC(=O)c3ccccc3)[C@]3(O)C[C@H](OC(=O)[C@H](O)[C@@H](NC(=O)c4ccccc4)c4ccccc4)C(C)=C1C3(C)C)[C@]1(OC(C)=O)CO[C@@H]1C[C@@H]2O` has a pIC50 of 7.14 (NCI-H1975; MTT; 72 h).
`O=C(Nc1ccc(-c2ccc3ncn(Cc4ccccc4)c(=O)c3c2)cn1)c1ccco1` has a pIC50 of under 5.00 (NCI-H1975; CCK-8; 72 h).
With `CCCCCCCCCCCCCCCCCCOc1cccc(CC(=O)OCC[N+](C)(C)C)c1` the inhibition was 0.32% (NCI-H322M; SRB; 10 µM).
The inhibition of `C[C@H](N)C(=O)Nc1ccccc1/N=c1\cc(-c2ccc3c(c2)OCCO3)oc2cc(F)ccc12` is reported as -0.65% (NCI-H1975; CCK-8; 1 µM).
The pIC50 of `CCCCNC(=O)Nc1nc2cc(-c3ccc4ncn(Cc5ccccc5)c(=O)c4c3)ccc2s1` is reported as 5.12 (NCI-H1975; MTT; 72 h).
`NCC(=O)Nc1ccccc1/N=c1\cc(-c2ccc3c(c2)OCCO3)oc2ccccc12` has an inhibition of 0.57% (NCI-H1975; CCK-8; 1 µM).
For `Cc1cc(C)cc(NC(=O)Nc2nc3cc(-c4ccc5ncn(Cc6ccccc6)c(=O)c5c4)ccc3s2)c1`, the pIC50 was under 4.70 (NCI-H1975; MTT; 72 h).
`Cc1nc(NC(=O)N2CCC[C@H]2C(N)=O)sc1-c1ccnc(C(C)(C)C(F)(F)F)c1` has a pEC50 of 5.92 (KPL4; ATP luminescence; 5 days).
The inhibition of `NCC(=O)Nc1ccccc1/N=c1\cc(-c2ccc3c(c2)OCCO3)oc2cc(F)ccc12` is reported as 4.41% (NCI-H1975; CCK-8; 1 µM).
With `CCCCn1cnc2ccc(-c3ccc(NC(=O)NCc4ccccc4)nc3)cc2c1=O` the pIC50 was 6.54 (NCI-H1975; CCK-8; 72 h).
With `CCCCCCCCCCCCCCCCCCOc1ccccc1CC(=O)OCCC[N+](C)(C)C` the inhibition was 15.7% (NCI-H322M; SRB; 10 µM).
`CCCCC(=O)Nc1ccc(-c2ccc3ncn(CCCF)c(=O)c3c2)cn1` gave a pIC50 of 6.85 (NCI-H1975; CCK-8; 72 h).
For `C[C@H](N)C(=O)Nc1ccccc1/N=c1\cc(-c2ccc3c(c2)OCO3)oc2ccccc12`, the inhibition was 1.32% (NCI-H1975; CCK-8; 1 µM).
The pIC50 of `CCCCn1cnc2ccc(-c3ccc(NC(=O)Nc4ccc(OC(F)(F)F)cc4)nc3)cc2c1=O` is reported as 6.33 (NCI-H1975; CCK-8; 72 h).
`COc1cccc2c1C(=O)c1c(O)c3c(c(O)c1C2=O)C[C@@](O)(C(=O)CO)C[C@@H]3O[C@H]1C[C@H](N)[C@H](O)[C@H](C)O1` has a pIC50 of 7.17 (NCI-H1975; MTT; 72 h).
